Assay outcomes: PubChem, Broad Institute
IDH1 R132H inh: IDH1 R132H (human) inhibition; 70,000 compounds, 0.18% hits; O75874; inhibition, % at 10 µM; IDH1 R132H reductase, diaphorase/resazurin fluorescence, 60 min; in the data active = inhibition above about 34%; inconclusive = no clear call, values can overlap the other calls; inactive = below about 11%;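 also: 0% = DMSO and 100% = no enzyme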
Target sequence (O75874 whole entry R132H): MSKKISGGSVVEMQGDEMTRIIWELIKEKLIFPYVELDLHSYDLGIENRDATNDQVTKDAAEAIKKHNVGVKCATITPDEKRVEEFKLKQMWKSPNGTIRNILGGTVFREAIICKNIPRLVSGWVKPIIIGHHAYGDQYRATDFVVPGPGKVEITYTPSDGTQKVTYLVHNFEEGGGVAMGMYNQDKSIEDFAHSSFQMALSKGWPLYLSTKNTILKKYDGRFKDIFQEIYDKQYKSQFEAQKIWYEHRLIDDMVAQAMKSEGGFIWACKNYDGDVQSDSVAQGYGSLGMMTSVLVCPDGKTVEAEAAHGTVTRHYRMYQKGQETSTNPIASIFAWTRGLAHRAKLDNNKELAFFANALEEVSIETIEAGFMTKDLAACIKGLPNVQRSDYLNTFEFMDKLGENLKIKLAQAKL
GASC1 inh: KDM4C (human) demethylase inhibition; Q9H3R0; GST-KDM4C 2-372, H3K9me3 peptide, LANCE TR-FRET; inhibition, % at 12.5 µM; 96,000 compounds, 0.15% hits; AID 720574;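 active = mean replicate inhibition above about 25%, with at least 55% of replicates also reaching it, limit read from the data, passing the limit was not always enough; inconclusive = only one of those two conditions met; inactive = neither condition met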
Target sequence (Q9H3R0 2-372 limits assumed): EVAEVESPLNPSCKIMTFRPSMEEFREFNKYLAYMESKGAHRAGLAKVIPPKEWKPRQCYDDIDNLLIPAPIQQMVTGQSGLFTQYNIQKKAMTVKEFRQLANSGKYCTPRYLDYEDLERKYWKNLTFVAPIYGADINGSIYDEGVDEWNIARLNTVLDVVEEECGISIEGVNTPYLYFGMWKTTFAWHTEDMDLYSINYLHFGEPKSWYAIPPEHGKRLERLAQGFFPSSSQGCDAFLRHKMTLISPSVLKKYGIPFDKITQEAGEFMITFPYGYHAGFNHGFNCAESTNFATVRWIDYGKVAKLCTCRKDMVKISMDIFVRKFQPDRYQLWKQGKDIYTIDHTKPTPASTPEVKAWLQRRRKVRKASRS
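Material: N-terminal GST-fused human GASC-1 (KDM4C) fragment, residues 2-372. Input: 10 nM enzyme. Incubation: enzyme reaction 30 min, then detection 60 min, both room temperature. Doses: one test concentration per compound. Read-out basis: inhibition from TR-FRET ratio decrease. Detection: LANCE TR-FRET, excitation 340 nm, emissions 618 and 671 nm.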
Pf Dd2 growth: blocks growth of Plasmodium falciparum Dd2 parasites | P. falciparum Dd2 growth, SYBR Green, 72 h; stronger effect = lower value | activity change, % at 10 µM | 94,000 compounds, 2.3% hits | AID 1159554; in the data active = activity change below about -80%; inconclusive = no clear call, values can overlap the other calls
T cruzi growth-1: T. cruzi proliferation inhibition; T. cruzi beta-gal in NIH3T3, GalScreen luminescence, 90 h; inhibition, % at 8.34 µM; 77,000 compounds, 5.9% hits; AID 624255;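 active = mean inhibition above about 93%, with at least 55% of replicates each passing it, limit read from the data, passing the limit was not always enough; inconclusive = only one of those two conditions holds; inactive = neither condition holds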
T cruzi growth-2: Trypanosoma cruzi proliferation inhibition; inhibition, % at 8.35 µM; shares compounds with T cruzi growth-1; T. cruzi beta-gal in NIH3T3, GalScreen luminescence, 90 h; 5,600 compounds, 72% hits;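 active = mean replicate inhibition above about 95% and at least 55% of replicates individually reaching it, limit read from the data; inconclusive = only one of the two criteria is met; inactive = neither criterion is met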
T cruzi growth-3: inhibitors of T. cruzi proliferation; shares compounds with T cruzi growth-1; T. cruzi beta-gal in NIH3T3, GalScreen luminescence, 90 h; inhibition, % at 2.09 µM; 5,600 compounds, 21% hits; AID 651740;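 active = mean inhibition above about 95%, with at least 55% of replicates also reaching it, limit read from the data; inconclusive = meets just one of the two conditions; inactive = meets neither condition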;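 also: plate controls were neutral control median for no effect and positive control median for full effect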
3T3 cytotox: NIH/3T3 (mouse) viability loss | cytotoxicity (signal decrease), % at 8.35 µM | NIH/3T3 viability, CellTiter-Glo ATP luminescence, 90 h | 5,600 compounds, 14% hits | shares compounds with T cruzi growth-1;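 active = mean signal decrease across replicates above about 35% based on untreated-well scatter, with enough replicates individually passing, limit read from the data; inconclusive = no rule stated though some were filed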;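 also: 0% = median of neutral control wells and 100% = median of positive control wells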
NIH3T3 tox 2: kills mouse NIH/3T3 fibroblasts; NIH/3T3 viability, CellTiter-Glo ATP luminescence, 90 h; inhibition, % at 24.9 µM; 5,600 compounds, 56% hits; shares compounds with T cruzi growth-1;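 active = mean loss of cell viability signal at or above a set limit, and enough replicates individually reaching it; inconclusive = meets only the mean limit or only the replicate share; inactive = meets neither condition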;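 also: 0% = median of neutral control wells and 100% = median of positive control wells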
* hit, by the source's call; ? = inconclusive; nt = not tested or not shown. Hits are enriched below; roughly 5.8% of the tested compounds scored in any of these assays.

SMILES	IDH1 R132H inh	GASC1 inh	Pf Dd2 growth	T cruzi growth-1	T cruzi growth-2	T cruzi growth-3	3T3 cytotox	NIH3T3 tox 2
COc1ccc(C#Cc2ccc3c(c2)O[C@@H](CN(C)C(=O)NC2CCCCC2)[C@@H](C)CN([C@@H](C)CO)S3(=O)=O)cc1	2.1	-4.5	-77.5	?	?	114.2*	-6.2	10.5
O=C(N[C@H]1CC[C@@H](CCNS(=O)(=O)c2ccccc2)O[C@H]1CO)c1cnccn1	0.1	-1.6	27.4	-7.6	nt	nt	nt	nt
C/C=C/c1cnc2c(c1)C(=O)N([C@H](C)CO)C[C@H](C)[C@@H](CN(C)Cc1ccccc1F)O2	-1.1	1.0	-7.8	nt	nt	nt	nt	nt
C[C@@H]1CCCCO[C@@H](CN(C)C(=O)Nc2ccc3c(c2)OCO3)[C@H](C)CN([C@H](C)CO)C(=O)c2cc(NS(=O)(=O)c3ccc(Cl)cc3)ccc2O1	nt	-0.5	-28.8	?	101.4*	62.3	-17.9	6.0
Cc1noc(C)c1S(=O)(=O)N(C)C[C@H]1OCCCC[C@H](C)Oc2ccc(NS(=O)(=O)c3ccc(F)cc3)cc2C(=O)N([C@H](C)CO)C[C@H]1C	nt	0.4	-6.8	36.9	nt	nt	nt	nt
C/C=C/c1ccc2c(c1)O[C@@H](CN(C)C(=O)Nc1cccc(F)c1)[C@@H](C)CN([C@H](C)CO)S2(=O)=O	0.1	-1.3	-50.5	66.2	nt	nt	nt	nt
CCCNC(=O)C[C@H]1CC[C@H]2[C@@H](COC[C@H](O)CN2Cc2ccc(Cl)c(Cl)c2)O1	nt	1.8	-4.5	-21.8	nt	nt	nt	nt
CCCC#Cc1ccc([C@@H]2[C@H](C#N)N(C(=O)C3CCC3)[C@H]2CO)cc1	nt	-0.1	-46.1	?	100.8*	104.6*	26.2	29.7*
C[C@@H]1CCCCO[C@@H](CN(C)C(=O)Nc2ccccc2)[C@H](C)CN([C@@H](C)CO)C(=O)c2cc(N(C)C)ccc2O1	-1.9	4.9	-32.4	107.3*	70.6	7.9	-5.0	-19.5
COCC(=O)Nc1ccc2c(c1)[C@@H]1C[C@@H](CC(=O)NCc3ccc4c(c3)OCO4)O[C@@H](CO)[C@@H]1O2	-1.9	3.1	-17.9	40.7	nt	nt	nt	nt
CCc1cnc(N2[C@H](C#N)[C@@H](c3ccc(C#Cc4ccccc4F)cc3)[C@@H]2CO)s1	nt	-0.8	-52.7	100.4*	100.1*	107.1*	-25.4	84.9*
CN(C)C(=O)c1cccc(-c2ccc3c(c2)[C@H]2[C@H](CCN2C(=O)c2cccc(F)c2)[C@@H](CO)N3C)c1	nt	2.8	-12.6	98.7*	103.4*	41.5	4.7	8.4
COc1cccc(NC(=O)N(C)C[C@@H]2Oc3cc(/C=C/c4ccccc4)ccc3S(=O)(=O)N([C@H](C)CO)C[C@H]2C)c1	1.8	-0.8	-47.9	nt	nt	nt	nt	nt
Cc1ccccc1-c1ccc([C@H]2[C@H](CO)N3CCCCN(C(=O)CN4CCOCC4)C[C@@H]23)cc1	nt	-0.8	-3.5	101.5*	87.5	69.7	14.1	23.5
CCS(=O)(=O)N1CC(=O)N2[C@@H](CO)[C@H](c3ccc(C#CC4CCCC4)cc3)[C@@H]2C1	nt	-2.3	-4.0	nt	nt	nt	nt	nt
CC(=O)N(C)C[C@H]1Oc2cc(C#CC3CCCCC3)ccc2S(=O)(=O)N([C@@H](C)CO)C[C@@H]1C	nt	-1.3	-57.4	?	107.5*	86.2	-2.5	56.4*
COc1ccc(S(=O)(=O)Nc2ccc3c(c2)C(=O)N([C@@H](C)CO)C[C@H](C)[C@@H](CN(C)S(=O)(=O)c2ccc(Cl)cc2)OCCCC[C@@H](C)O3)cc1	-0.5	-0.2	-74.8	98.9*	101.3*	113.9*	-1.5	35.2*
CCC(=O)N1CCCCN2[C@H](C1)[C@@H](c1ccc(C#Cc3ccccc3)cc1)[C@@H]2CO	nt	0.4	-5.5	94.4	nt	nt	nt	nt
CN1C(=O)c2cc(NS(C)(=O)=O)ccc2OC[C@H]2O[C@@H](CC(=O)NCc3ccccc3)CC[C@H]21	nt	-1.7	2.6	-14.1	nt	nt	nt	nt
COCC(=O)N1CCC2(CC1)CN(Cc1cccc(F)c1)[C@H](CO)c1c2c2ccc(OC)cc2n1C	nt	-2.1	-61.0	nt	nt	nt	nt	nt
C[C@@H]1CN([C@H](C)CO)C(=O)c2cccc(NC(=O)NC3CCCCC3)c2O[C@H]1CN(C)Cc1ccc(Oc2ccccc2)cc1	nt	0.3	-11.2	?	98.4*	107.7*	-13.8	104.4*
C[C@@H]1CN([C@@H](C)CO)C(=O)c2cc(NC(=O)C3CCCCC3)ccc2O[C@@H]1CN(C)Cc1ccc(Cl)c(Cl)c1	1.5	1.1	1.4	?	103.0*	94.5	11.7	39.3*
COc1ccc(S(=O)(=O)Nc2ccc3c(c2)C(=O)N([C@H](C)CO)C[C@H](C)[C@H](CN(C)S(=O)(=O)c2cccs2)OCCCC[C@H](C)O3)cc1	nt	0.9	-24.5	?	106.1*	81.2	30.2	16.2
C[C@@H]1CCCCO[C@H](CN(C)S(=O)(=O)c2ccc(F)cc2)[C@@H](C)CN([C@@H](C)CO)C(=O)c2cc(NS(=O)(=O)c3ccc(F)cc3)ccc2O1	-0.3	-1.5	-70.0	111.4*	103.0*	62.5	-4.4	19.2
N#C[C@@H]1[C@H](c2ccc(C#CCC3CCCC3)cc2)[C@H](CO)N1C(=O)CN1CCOCC1	nt	-2.4	-41.2	?	102.3*	106.8*	21.7	77.1*
SMILES	IDH1 R132H inh	GASC1 inh	Pf Dd2 growth	T cruzi growth-1	T cruzi growth-2	T cruzi growth-3	3T3 cytotox	NIH3T3 tox 2
Cc1ccccc1-c1ccc([C@H]2[C@H]3CN(S(=O)(=O)c4cn(C)cn4)CCCCN3[C@H]2CO)cc1	nt	-1.9	24.6	113.7*	60.0	-18.9	19.4	?
Cc1ccc(-c2ccc([C@H]3[C@@H](CO)N4CCCCN(S(=O)(=O)c5cccc(C)c5)C[C@@H]34)cc2)cc1	nt	nt	-45.7	85.2	nt	nt	nt	nt
CC(C)NC(=O)N[C@@H]1CC[C@H](CCNS(=O)(=O)c2ccc(F)cc2)O[C@@H]1CO	0.2	0.9	6.4	nt	nt	nt	nt	nt
C[C@H](CO)N1C[C@H](C)[C@H](CN(C)Cc2ccc(Cl)c(Cl)c2)Oc2ccc(NC(=O)CCCCCC(=O)Nc3ccccc3N)cc2C1=O	nt	-2.7	-27.3	96.8*	102.8*	101.8*	11.1	31.9*
CCCNC(=O)N(C)C[C@H]1Oc2cc(C#CC3CC3)ccc2S(=O)(=O)N([C@H](C)CO)C[C@@H]1C	0.2	0.7	12.6	50.4	nt	nt	nt	nt
O=S(=O)(N[C@H]1CC[C@@H](CCn2cc(C3(O)CCCC3)nn2)O[C@H]1CO)c1ccccc1	-0.3	-0.2	-16.5	-18.1	nt	nt	nt	nt
CCC(=O)Nc1ccc2c(c1)C(=O)N(C)C[C@@H](OC)[C@H](C)CN(C(=O)CC1CC1)[C@H](C)CO2	-0.2	0.4	43.2	-14.1	nt	nt	nt	nt
C[C@H]1CN([C@@H](C)CO)S(=O)(=O)c2ccc(-c3ccccc3)cc2O[C@@H]1CN(C)C(=O)Nc1ccccc1F	-0.1	1.4	-79.1	-40.5	nt	nt	nt	nt
